Reference: ChEMBL document CHEMBL3352788, “Characterization of selective exosite-binding inhibitors of matrix metalloproteinase 13 that prevent articular cartilage degradation in vitro” (J Med Chem, 2014)

What was measured:
[1] = target: T1, Cytochrome P450 1A2 (Homo sapiens, UniProt P05177); experiment: Inhibition of CYP1A2 (unknown origin) using tacrin substrate; assay type: ADME
T1 sequence (P05177 whole entry): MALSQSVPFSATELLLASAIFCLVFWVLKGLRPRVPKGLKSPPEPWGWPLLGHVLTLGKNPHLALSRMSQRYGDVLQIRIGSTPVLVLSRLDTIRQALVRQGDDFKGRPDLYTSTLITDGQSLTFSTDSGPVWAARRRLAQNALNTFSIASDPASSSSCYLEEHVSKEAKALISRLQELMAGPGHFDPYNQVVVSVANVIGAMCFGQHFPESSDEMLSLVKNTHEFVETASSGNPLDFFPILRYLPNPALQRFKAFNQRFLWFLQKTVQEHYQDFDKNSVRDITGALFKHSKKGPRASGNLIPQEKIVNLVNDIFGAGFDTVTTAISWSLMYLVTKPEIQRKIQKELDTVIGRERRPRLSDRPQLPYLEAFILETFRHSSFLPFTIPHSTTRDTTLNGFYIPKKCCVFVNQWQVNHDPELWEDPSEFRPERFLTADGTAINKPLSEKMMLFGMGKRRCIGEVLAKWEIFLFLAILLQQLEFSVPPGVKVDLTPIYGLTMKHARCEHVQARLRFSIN
In short: (§1)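 Human liver microsomes with probe substrate and an NADPH-regenerating system in 0.1 M potassium phosphate pH 7.4 at 37 °C, run in duplicate. Inhibitor at 0–20 μM (0–2.5 μM for one compound), eight concentrations. Reactions were stopped with acetonitrile/formic acid containing isotope-labelled internal standard, and metabolite area ratios were compared with and without inhibitor. IC50 was taken by linear interpolation between bracketing concentrations.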

[2] = target: T2, Cytochrome P450 3A4 (Homo sapiens, UniProt P08684); experiment: Inhibition of CYP3A4 (unknown origin) using testosterone substrate; assay type: ADME
In short: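 Reactions stopped with acetonitrile/0.1% formic acid plus labelled internal standard. Metabolite measured by LC-MS area ratio. IC50 by linear interpolation.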

[3] = target: T3, Caspase-2 (Homo sapiens) (UniProt P42575); experiment: Inhibition of recombinant human caspase 2 using DEVDAA substrate at up to 20 uM after 3 hrs
T3 sequence (whole entry): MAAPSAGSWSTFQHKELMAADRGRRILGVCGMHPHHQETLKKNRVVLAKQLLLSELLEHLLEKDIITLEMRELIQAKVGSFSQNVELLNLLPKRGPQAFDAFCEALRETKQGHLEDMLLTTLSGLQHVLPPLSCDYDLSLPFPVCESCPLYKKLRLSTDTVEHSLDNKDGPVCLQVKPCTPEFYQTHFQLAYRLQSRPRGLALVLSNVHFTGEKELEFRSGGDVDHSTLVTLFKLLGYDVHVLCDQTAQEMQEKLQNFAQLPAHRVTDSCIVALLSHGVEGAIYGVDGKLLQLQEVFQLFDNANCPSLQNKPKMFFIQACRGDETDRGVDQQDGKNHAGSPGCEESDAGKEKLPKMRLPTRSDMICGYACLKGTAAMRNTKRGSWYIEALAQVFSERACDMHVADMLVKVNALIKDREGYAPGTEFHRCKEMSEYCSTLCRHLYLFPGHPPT
In short: (§2)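 Outsourced microfluidic protease panel. Compound was preincubated with each protease for 30 min at 25 °C, then peptide substrate was added for 3 h at 25 °C and quenched with SDS/EDTA/iodoacetate. Substrate-to-product conversion was measured on LabChip. Compounds were tested singly in a 12-point 3-fold dilution series, top 20 μM (5 μM for two reference compounds).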

[4] = target: Furin (Homo sapiens) (UniProt P09958); experiment: Inhibition of recombinant human furin using RRVKRSLD substrate at up to 5 uM after 3 hrs
In short: (§3)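 In this microfluidic protease panel, enzyme and compound were preincubated 30 min at 25 °C. The peptide substrate was added and the reaction was incubated 3 h at 25 °C, then quenched (SDS, EDTA, iodoacetate). Activity was read as % substrate converted to product. Dose–response was singlicate, 12-point 3-fold dilutions spanning 5 μM to 0.028 nM. IC50 was the concentration leaving 50% activity relative to no-compound control.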

[5] = target: T4, Caspase-3 (Homo sapiens) (UniProt P42574); experiment: Inhibition of recombinant human caspase 3 using DEVDAA substrate at up to 5 uM after 3 hrs; in short: as §2
T4 sequence (whole entry): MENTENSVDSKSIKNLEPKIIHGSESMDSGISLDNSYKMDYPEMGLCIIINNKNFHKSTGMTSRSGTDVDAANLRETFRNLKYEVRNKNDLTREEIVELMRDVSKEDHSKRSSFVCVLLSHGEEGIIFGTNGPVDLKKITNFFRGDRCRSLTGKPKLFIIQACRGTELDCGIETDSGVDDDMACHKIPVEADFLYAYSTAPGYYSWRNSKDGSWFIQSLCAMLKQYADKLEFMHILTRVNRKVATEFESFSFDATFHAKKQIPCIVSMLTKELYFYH

[6] = target: T5, Caspase-6 (Homo sapiens) (UniProt P55212); experiment: Inhibition of recombinant human caspase 6 using VEHDGG substrate at up to 5 uM after 3 hrs; in short: as §2
T5 sequence (whole entry): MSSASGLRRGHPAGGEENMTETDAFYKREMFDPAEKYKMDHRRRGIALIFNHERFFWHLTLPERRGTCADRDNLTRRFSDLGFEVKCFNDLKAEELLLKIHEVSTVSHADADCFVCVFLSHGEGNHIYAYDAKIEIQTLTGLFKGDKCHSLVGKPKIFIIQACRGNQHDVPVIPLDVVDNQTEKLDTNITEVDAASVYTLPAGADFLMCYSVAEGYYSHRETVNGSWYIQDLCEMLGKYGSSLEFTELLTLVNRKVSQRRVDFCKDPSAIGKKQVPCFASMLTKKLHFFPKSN

[7] = target: CYP3A4 (Homo sapiens, UniProt P08684); experiment: Inhibition of CYP3A4 (unknown origin) using midazolam substrate at 20 uM; assay type: ADME; conditions: probe midazolam; in short: as §1
[8] = target: Coagulation factor X (Homo sapiens) (UniProt P00742); experiment: Inhibition of recombinant human factor 10a using ALPRTMFIQ substrate at up to 5 uM after 3 hrs; in short: as §3
[9] = target: T2, Cytochrome P450 3A4; experiment: Inhibition of CYP3A4 (unknown origin) using testosterone substrate at 20 uM; assay type: ADME; in short: as §1
[10] = target: Prothrombin (Homo sapiens) (UniProt P00734); experiment: Inhibition of recombinant human thrombin using PRTLT substrate at up to 5 uM after 3 hrs; in short: as §3
[11] = target: Beta-secretase 1 (Homo sapiens) (UniProt P56817); experiment: Inhibition of recombinant human BACE1 using SEVNLDAEFRKKRR substrate at up to 5 uM after 3 hrs; in short: as §2
Beta-secretase 1 (Homo sapiens), sequence (P56817 whole entry): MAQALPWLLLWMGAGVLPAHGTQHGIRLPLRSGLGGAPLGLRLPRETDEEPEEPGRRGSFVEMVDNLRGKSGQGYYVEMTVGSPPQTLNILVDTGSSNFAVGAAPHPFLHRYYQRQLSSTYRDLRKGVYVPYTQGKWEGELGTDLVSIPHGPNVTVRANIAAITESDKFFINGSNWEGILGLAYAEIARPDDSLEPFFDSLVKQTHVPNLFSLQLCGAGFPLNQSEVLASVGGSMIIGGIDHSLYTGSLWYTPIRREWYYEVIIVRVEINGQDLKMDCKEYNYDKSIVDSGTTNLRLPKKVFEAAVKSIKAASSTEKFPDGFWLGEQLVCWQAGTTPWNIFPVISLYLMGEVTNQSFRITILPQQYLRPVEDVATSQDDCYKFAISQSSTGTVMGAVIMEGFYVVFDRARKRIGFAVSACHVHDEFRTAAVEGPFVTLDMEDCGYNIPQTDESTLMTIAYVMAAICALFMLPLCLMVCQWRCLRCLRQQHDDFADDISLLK

T2 sequence (P08684 whole entry): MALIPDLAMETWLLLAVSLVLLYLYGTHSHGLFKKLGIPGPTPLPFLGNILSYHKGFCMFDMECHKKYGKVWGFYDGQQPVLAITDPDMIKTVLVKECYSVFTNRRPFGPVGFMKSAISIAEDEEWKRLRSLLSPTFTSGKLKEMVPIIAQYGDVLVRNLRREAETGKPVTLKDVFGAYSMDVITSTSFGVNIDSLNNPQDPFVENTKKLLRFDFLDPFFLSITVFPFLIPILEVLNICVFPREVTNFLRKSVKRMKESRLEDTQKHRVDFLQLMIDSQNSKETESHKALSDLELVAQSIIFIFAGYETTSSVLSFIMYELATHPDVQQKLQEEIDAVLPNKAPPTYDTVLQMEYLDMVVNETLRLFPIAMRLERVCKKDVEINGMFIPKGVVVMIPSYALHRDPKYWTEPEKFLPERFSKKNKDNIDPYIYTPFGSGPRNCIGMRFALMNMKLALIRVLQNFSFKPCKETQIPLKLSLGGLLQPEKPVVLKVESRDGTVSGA
Furin (Homo sapiens), sequence (P09958 whole entry): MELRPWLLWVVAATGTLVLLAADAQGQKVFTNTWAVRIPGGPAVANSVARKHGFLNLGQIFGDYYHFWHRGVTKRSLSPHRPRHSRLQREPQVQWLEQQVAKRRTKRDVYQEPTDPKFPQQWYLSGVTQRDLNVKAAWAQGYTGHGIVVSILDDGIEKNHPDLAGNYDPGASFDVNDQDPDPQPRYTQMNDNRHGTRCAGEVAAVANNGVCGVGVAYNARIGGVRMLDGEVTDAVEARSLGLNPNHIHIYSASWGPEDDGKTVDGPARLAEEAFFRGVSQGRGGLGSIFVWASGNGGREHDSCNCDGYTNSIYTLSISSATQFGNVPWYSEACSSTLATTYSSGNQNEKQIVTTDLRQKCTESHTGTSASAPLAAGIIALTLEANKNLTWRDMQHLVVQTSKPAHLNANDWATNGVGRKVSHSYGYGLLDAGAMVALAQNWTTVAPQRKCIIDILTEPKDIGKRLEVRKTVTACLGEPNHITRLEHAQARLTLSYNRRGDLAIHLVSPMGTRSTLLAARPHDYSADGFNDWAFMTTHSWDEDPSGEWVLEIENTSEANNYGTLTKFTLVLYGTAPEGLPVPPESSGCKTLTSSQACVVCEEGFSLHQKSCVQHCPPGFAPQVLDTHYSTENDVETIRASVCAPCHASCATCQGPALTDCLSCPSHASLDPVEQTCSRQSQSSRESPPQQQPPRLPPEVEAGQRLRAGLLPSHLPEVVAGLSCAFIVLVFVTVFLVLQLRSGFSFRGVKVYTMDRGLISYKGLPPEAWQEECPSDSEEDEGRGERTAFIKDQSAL
Coagulation factor X (Homo sapiens), sequence (P00742 41-179 limits assumed): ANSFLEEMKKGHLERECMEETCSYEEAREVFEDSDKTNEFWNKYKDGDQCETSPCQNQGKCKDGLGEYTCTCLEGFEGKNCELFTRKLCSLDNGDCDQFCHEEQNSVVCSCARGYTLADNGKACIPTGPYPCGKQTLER
Coagulation factor X (Homo sapiens), sequence (P00742 235-488 limits assumed): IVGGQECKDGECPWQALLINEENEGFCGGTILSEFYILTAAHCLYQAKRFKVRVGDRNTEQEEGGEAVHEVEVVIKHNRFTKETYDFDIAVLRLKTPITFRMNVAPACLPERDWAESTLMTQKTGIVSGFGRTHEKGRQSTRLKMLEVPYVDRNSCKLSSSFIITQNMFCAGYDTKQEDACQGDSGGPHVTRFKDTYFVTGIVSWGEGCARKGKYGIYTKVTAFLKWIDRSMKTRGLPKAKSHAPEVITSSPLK
CYP3A4, sequence (P08684 whole entry): as the sequence (P08684 whole entry) above

Row | Structure (SMILES) | IC50 [1] [µM] | IC50 [2] [µM] | inhibition [3] [%] | inhibition [4] [%] | inhibition [5] [%] | inhibition [6] [%] | inhibition at 20 µM [7] [%] | inhibition [8] [%] | inhibition (INH) [9] [%] | inhibition [10] [%] | inhibition [11] [%]
1 | Oc1nc(SCc2ccc(Cl)cc2)nc2c1CCC2 | 8.6 | > 20 | < 10 |  |  |  |  |  |  |  | 
2 | Cc1ccc(CSc2nc(O)c3c(n2)CCC3)cc1 |  |  | < 10 |  |  |  |  |  |  |  | 
3 | Cc1cc(CNC(=O)c2cc(C(=O)NCc3ccc(F)c(C)c3)ncn2)ccc1F | > 20 |  |  | < 10 | < 10 | < 10 | < 50 | < 10 | > 10 | < 10 | < 10
4 | COC(=O)c1ccc(CSc2nc3c(c(=O)[nH]2)CCC3)cc1 | > 20 | > 20 | < 10 |  |  |  | < 50 |  | < 50 |  | 
5 | Cn1c(=O)n(Cc2ccc(C(=O)O)cc2)c(=O)c2cc(C#CCc3ccccc3)ccc21 | > 2.5 |  |  | < 10 | < 10 | < 10 |  | < 10 |  | < 10 | < 10
